ChEMBL document CHEMBL1649552 (2009)
In brackets after ≈: the same amount, converted by molar mass.

Experiments:
Type in all cases: functional
[1] = tested on: Streptococcus pneumoniae; experiment: Antibacterial activity against Streptococcus pneumoniae by CLSI M100-S17 method
[2] = tested on: Streptococcus pneumoniae; experiment: Antibacterial activity against Streptococcus pneumoniae assessed as susceptible isolates by CLSI M100-S17 method
How it was run: (§1)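 CLSI broth microdilution on clinical isolates, using frozen in-house-prepared panels of test and comparator agents. MICs were read after 20 to 24 h incubation at 35°C in ambient air. Susceptible/intermediate categories were assigned by CLSI M100-S17 guidelines.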

[3] = tested on: Streptococcus pneumoniae; experiment: Antibacterial activity against Streptococcus pneumoniae assessed as intermediate isolates by CLSI M100-S17 method; how it was run: as §1
[4] = tested on: Streptococcus pneumoniae; experiment: Antibacterial activity against Streptococcus pneumoniae assessed as resistant isolates by CLSI M100-S17 method
How it was run: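 Clinical isolates were tested by CLSI broth microdilution in frozen, in-house-prepared 96-well panels of the test agent and comparator agents. MICs were read and classed as susceptible, intermediate or resistant using CLSI M100-S17 breakpoints. The value is the share of isolates in each category.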

[5] = tested on: Streptococcus pyogenes; experiment: Antibacterial activity against Streptococcus pyogenes by CLSI M100-S17 method
[6] = tested on: Streptococcus pyogenes; experiment: Antibacterial activity against Streptococcus pyogenes assessed as susceptible isolates by CLSI M100-S17 method; how it was run: as §1
[7] = tested on: Streptococcus agalactiae; experiment: Antibacterial activity against Streptococcus agalactiae by CLSI M100-S17 method
[8] = tested on: Streptococcus agalactiae; experiment: Antibacterial activity against Streptococcus agalactiae assessed as susceptible isolates by CLSI M100-S17 method; how it was run: as §1
[9] = tested on: Moraxella catarrhalis; experiment: Antibacterial activity against Moraxella catarrhalis by CLSI M100-S17 method
[10] = tested on: Staphylococcus aureus; experiment: Antibacterial activity against methicillin-susceptible Staphylococcus aureus by CLSI M100-S17 method
[11] = tested on: Staphylococcus aureus; experiment: Antibacterial activity against methicillin-susceptible Staphylococcus aureus assessed as susceptible isolates by CLSI M100-S17 method
[12] = tested on: Staphylococcus aureus; experiment: Antibacterial activity against methicillin-susceptible Staphylococcus aureus assessed as intermediate isolates by CLSI M100-S17 method
[13] = tested on: Staphylococcus aureus; experiment: Antibacterial activity against methicillin-susceptible Staphylococcus aureus assessed as resistant isolates by CLSI M100-S17 method
[14] = tested on: Staphylococcus aureus; experiment: Antibacterial activity against methicillin-resistant Staphylococcus aureus by CLSI M100-S17 method
[15] = tested on: Staphylococcus aureus; experiment: Antibacterial activity against methicillin-resistant Staphylococcus aureus assessed as susceptible isolates by CLSI M100-S17 method
[16] = tested on: Staphylococcus aureus; experiment: Antibacterial activity against methicillin-resistant Staphylococcus aureus assessed as intermediate isolates by CLSI M100-S17 method
[17] = tested on: Staphylococcus aureus; experiment: Antibacterial activity against methicillin-resistant Staphylococcus aureus assessed as resistant isolates by CLSI M100-S17 method
[18] = tested on: Staphylococcus epidermidis; experiment: Antibacterial activity against methicillin-susceptible Staphylococcus epidermidis by CLSI M100-S17 method
[19] = tested on: Staphylococcus epidermidis; experiment: Antibacterial activity against methicillin-susceptible Staphylococcus epidermidis assessed as susceptible isolates by CLSI M100-S17 method
[20] = tested on: Staphylococcus epidermidis; experiment: Antibacterial activity against methicillin-susceptible Staphylococcus epidermidis assessed as intermediate isolates by CLSI M100-S17 method
[21] = tested on: Staphylococcus epidermidis; experiment: Antibacterial activity against methicillin-susceptible Staphylococcus epidermidis assessed as resistant isolates by CLSI M100-S17 method
[22] = tested on: Staphylococcus epidermidis; experiment: Antibacterial activity against methicillin-resistant Staphylococcus epidermidis by CLSI M100-S17 method
[23] = tested on: Staphylococcus epidermidis; experiment: Antibacterial activity against methicillin-resistant Staphylococcus epidermidis assessed as susceptible isolates by CLSI M100-S17 method
[24] = tested on: Staphylococcus epidermidis; experiment: Antibacterial activity against methicillin-resistant Staphylococcus epidermidis assessed as intermediate isolates by CLSI M100-S17 method
[25] = tested on: Staphylococcus epidermidis; experiment: Antibacterial activity against methicillin-resistant Staphylococcus epidermidis assessed as resistant isolates by CLSI M100-S17 method
[26] = tested on: Enterococcus faecalis; experiment: Antibacterial activity against Enterococcus faecalis by CLSI M100-S17 method
[27] = tested on: Enterococcus faecalis; experiment: Antibacterial activity against Enterococcus faecalis assessed as susceptible isolates by CLSI M100-S17 method
[28] = tested on: Enterococcus faecalis; experiment: Antibacterial activity against Enterococcus faecalis assessed as intermediate isolates by CLSI M100-S17 method
[29] = tested on: Enterococcus faecalis; experiment: Antibacterial activity against Enterococcus faecalis assessed as resistant isolates by CLSI M100-S17 method
[30] = tested on: Enterococcus faecium; experiment: Antibacterial activity against Enterococcus faecium by CLSI M100-S17 method
[31] = tested on: Enterococcus faecium; experiment: Antibacterial activity against Enterococcus faecium assessed as susceptible isolates by CLSI M100-S17 method
[32] = tested on: Enterococcus faecium; experiment: Antibacterial activity against Enterococcus faecium assessed as intermediate isolates by CLSI M100-S17 method
[33] = tested on: Escherichia coli; experiment: Antibacterial activity against Escherichia coli by CLSI M100-S17 method
[34] = tested on: Escherichia coli; experiment: Antibacterial activity against Escherichia coli assessed as susceptible isolates by CLSI M100-S17 method
[35] = tested on: Escherichia coli; experiment: Antibacterial activity against Escherichia coli assessed as intermediate isolates by CLSI M100-S17 method
[36] = tested on: Escherichia coli; experiment: Antibacterial activity against Escherichia coli assessed as resistant isolates by CLSI M100-S17 method
[37] = tested on: Klebsiella pneumoniae; experiment: Antibacterial activity against Klebsiella pneumoniae assessed as susceptible isolates by CLSI M100-S17 method
[38] = tested on: Klebsiella pneumoniae; experiment: Antibacterial activity against Klebsiella pneumoniae assessed as intermediate isolates by CLSI M100-S17 method
[39] = tested on: Klebsiella pneumoniae; experiment: Antibacterial activity against Klebsiella pneumoniae assessed as resistant isolates by CLSI M100-S17 method
[40] = tested on: Klebsiella oxytoca; experiment: Antibacterial activity against Klebsiella oxytoca assessed as susceptible isolates by CLSI M100-S17 method
[41] = tested on: Klebsiella oxytoca; experiment: Antibacterial activity against Klebsiella oxytoca assessed as intermediate isolates by CLSI M100-S17 method
[42] = tested on: Klebsiella oxytoca; experiment: Antibacterial activity against Klebsiella oxytoca assessed as resistant isolates by CLSI M100-S17 method
[43] = tested on: Enterobacter cloacae; experiment: Antibacterial activity against Enterobacter cloacae by CLSI M100-S17 method
[44] = tested on: Enterobacter cloacae; experiment: Antibacterial activity against Enterobacter cloacae assessed as susceptible isolates by CLSI M100-S17 method
[45] = tested on: Enterobacter cloacae; experiment: Antibacterial activity against Enterobacter cloacae assessed as intermediate isolates by CLSI M100-S17 method
[46] = tested on: Enterobacter cloacae; experiment: Antibacterial activity against Enterobacter cloacae assessed as resistant isolates by CLSI M100-S17 method
[47] = tested on: Proteus mirabilis; experiment: Antibacterial activity against Proteus mirabilis by CLSI M100-S17 method
[48] = tested on: Proteus mirabilis; experiment: Antibacterial activity against Proteus mirabilis assessed as susceptible isolates by CLSI M100-S17 method
[49] = tested on: Proteus mirabilis; experiment: Antibacterial activity against Proteus mirabilis assessed as intermediate isolates by CLSI M100-S17 method
[50] = tested on: Proteus mirabilis; experiment: Antibacterial activity against Proteus mirabilis assessed as resistant isolates by CLSI M100-S17 method
[51] = tested on: Serratia marcescens; experiment: Antibacterial activity against Serratia marcescens by CLSI M100-S17 method
[52] = tested on: Serratia marcescens; experiment: Antibacterial activity against Serratia marcescens assessed as intermediate isolates by CLSI M100-S17 method
[53] = tested on: Serratia marcescens; experiment: Antibacterial activity against Serratia marcescens assessed as resistant isolates by CLSI M100-S17 method
[54] = tested on: Pseudomonas aeruginosa; experiment: Antibacterial activity against Pseudomonas aeruginosa by CLSI M100-S17 method
[55] = tested on: Pseudomonas aeruginosa; experiment: Antibacterial activity against Pseudomonas aeruginosa assessed as susceptible isolates by CLSI M100-S17 method
[56] = tested on: Pseudomonas aeruginosa; experiment: Antibacterial activity against Pseudomonas aeruginosa assessed as intermediate isolates by CLSI M100-S17 method
[57] = tested on: Pseudomonas aeruginosa; experiment: Antibacterial activity against Pseudomonas aeruginosa assessed as resistant isolates by CLSI M100-S17 method
[58] = tested on: Stenotrophomonas maltophilia; experiment: Antibacterial activity against Stenotrophomonas maltophilia by CLSI M100-S17 method
[59] = tested on: Acinetobacter baumannii; experiment: Antibacterial activity against Acinetobacter baumannii by CLSI M100-S17 method
[60] = tested on: Acinetobacter baumannii; experiment: Antibacterial activity against Acinetobacter baumannii assessed as susceptible isolates by CLSI M100-S17 method
[61] = tested on: Acinetobacter baumannii; experiment: Antibacterial activity against Acinetobacter baumannii assessed as intermediate isolates by CLSI M100-S17 method
[62] = tested on: Acinetobacter baumannii; experiment: Antibacterial activity against Acinetobacter baumannii assessed as resistant isolates by CLSI M100-S17 method

Molecule: CC1(C)S[C@@H]2[C@H](NC(=O)Cc3ccccc3)C(=O)N2[C@H]1C(=O)O [PENICILLIN G]
- MIC50 [1]: 0.06 µg/mL (≈ 0.179 µM)
- MIC90 [1]: 0.25 µg/mL (≈ 0.748 µM)
- Activity [2]: 79.3%
- Activity [3]: 15.7%
- Activity [4]: 5%
- MIC [5]: ≤ 0.03 µg/mL
- MIC50 [5]: ≤ 0.03 µg/mL
- MIC90 [5]: ≤ 0.03 µg/mL
- Activity [6]: 100%
- MIC50 [7]: 0.06 µg/mL (≈ 0.179 µM)
- MIC90 [7]: 0.25 µg/mL (≈ 0.748 µM)
- Activity [8]: 100%
- MIC50 [9]: > 8 µg/mL
- MIC90 [9]: > 8 µg/mL

Molecule: CN[C@H](CC(C)C)C(=O)N[C@H]1C(=O)N[C@@H](CC(N)=O)C(=O)N[C@H]2C(=O)N[C@H]3C(=O)N[C@H](C(=O)N[C@H](C(=O)O)c4cc(O)cc(O)c4-c4cc3ccc4O)[C@H](O)c3ccc(c(Cl)c3)Oc3cc2cc(c3O[C@@H]2O[C@H](CO)[C@@H](O)[C@H](O)[C@H]2O[C@H]2C[C@](C)(N)[C@H](O)[C@H](C)O2)Oc2ccc(cc2Cl)[C@H]1O [VANCOMYCIN]
- MIC50 [10]: 1 µg/mL (≈ 0.69 µM)
- MIC90 [10]: 1 µg/mL (≈ 0.69 µM)
- Activity [11]: 100%
- Activity [12]: 0%
- Activity [13]: 0%
- MIC50 [14]: 1 µg/mL (≈ 0.69 µM)
- MIC90 [14]: 1 µg/mL (≈ 0.69 µM)
- Activity [15]: 100%
- Activity [16]: 0%
- Activity [17]: 0%
- MIC90 [18]: 2 µg/mL (≈ 1.38 µM)
- Activity [19]: 100%
- Activity [20]: 0%
- Activity [21]: 0%
- MIC90 [22]: 2 µg/mL (≈ 1.38 µM)
- Activity [23]: 100%
- Activity [24]: 0%
- Activity [25]: 0%
- MIC50 [1]: ≤ 0.25 µg/mL
- MIC90 [1]: 0.25 µg/mL (≈ 0.173 µM)
- Activity [2]: 100%
- MIC50 [5]: 0.5 µg/mL (≈ 0.345 µM)
- MIC90 [5]: 0.5 µg/mL (≈ 0.345 µM)
- Activity [6]: 100%
- MIC50 [7]: ≤ 0.25 µg/mL
- MIC90 [7]: 0.25 µg/mL (≈ 0.173 µM)
- MIC50 [26]: 1 µg/mL (≈ 0.69 µM)
- MIC90 [26]: 2 µg/mL (≈ 1.38 µM)
- Activity [27]: 100%
- Activity [28]: 0%
- Activity [29]: 0%
- MIC50 [30]: 0.5 µg/mL (≈ 0.345 µM)
- MIC90 [30]: > 32 µg/mL
- Activity [31]: 87.9%
- Activity [32]: 0%

Molecule: GENTAMICIN
- MIC90 [10]: 1 µg/mL
- Activity [11]: 96.7%
- Activity [12]: 0.1%
- Activity [13]: 3.2%
- MIC90 [14]: > 32 µg/mL
- Activity [15]: 86.8%
- Activity [16]: 0%
- Activity [17]: 13.2%
- MIC90 [18]: > 32 µg/mL
- Activity [19]: 58.3%
- Activity [20]: 10.2%
- Activity [21]: 31.5%
- MIC50 [22]: 16 µg/mL
- MIC90 [22]: > 32 µg/mL
- Activity [23]: 30%
- Activity [24]: 15%
- Activity [25]: 55%
- MIC90 [33]: 16 µg/mL
- Activity [34]: 88.9%
- Activity [35]: 0.5%
- Activity [36]: 10.6%
- Activity [37]: 96.7%
- Activity [38]: 0.4%
- Activity [39]: 2.9%
- Activity [40]: 97%
- Activity [41]: 2%
- Activity [42]: 1%
- MIC90 [43]: 1 µg/mL
- Activity [44]: 96.4%
- Activity [45]: 0%
- Activity [46]: 3.6%
- MIC50 [47]: 1 µg/mL
- MIC90 [47]: 2 µg/mL
- Activity [48]: 95.8%
- Activity [49]: 0.8%
- Activity [50]: 3.4%
- MIC90 [51]: 1 µg/mL
- Activity [52]: 3.7%
- Activity [53]: 4.7%
- MIC50 [54]: 4 µg/mL
- MIC90 [54]: > 32 µg/mL
- Activity [55]: 60.1%
- Activity [56]: 19%
- Activity [57]: 20.9%
- MIC50 [58]: 32 µg/mL
- MIC90 [58]: > 32 µg/mL
- MIC90 [59]: 1 µg/mL
- Activity [60]: 92%
- Activity [61]: 0%
- Activity [62]: 8%
